Data published in ChEMBL document CHEMBL1781992, “A novel monocarbonyl analogue of curcumin, (1E,4E)-1,5-bis(2,3-dimethoxyphenyl)penta-1,4-dien-3-one, induced cancer cell H460 apoptosis via activation of endoplasmic reticulum stress signaling pathway” (J Med Chem, 2011).
The source made the active and inactive calls. The rule behind the calls is not given here.

Assays:
[1] = system: NCI-H460; assay: Induction of apoptosis in human NCI-H460 cells assessed as late apoptotic cells at 10 uM after 6 hrs by annexinV-propidium iodide staining based flow cytometric analysis relative to control; type: functional
Summary of the method: (§1)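 H460 cells plated for 6 h, then treated with 5, 10 or 20 μM. Cells washed, trypsin-EDTA detached and resuspended in PBS, then stained with annexin V and propidium iodide plus RNase and 0.1% Triton X-100 for 30 min at 37 °C before flow cytometry. Figure legend gives 6 h incubation.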

[2] = target: Transcription factor Jun (Homo sapiens) (UniProt P05412); assay: Induction of c-Jun phosphorylation in human NCI-H460 cells at 20 uM by Western blot analysis; type: cell-based; conditions: TDE = time-dependent effect
Summary of the method: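 H460 cells in RPMI 1640 with 5% FBS, treated at 20 μM for 12 h. Lysates in Tris-HCl pH 7.4, NP40, SDS buffer with protease/phosphatase inhibitors. p-c-Jun examined by Western blot with HRP secondary and chemiluminescence, actin as equal-loading control.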

[3] = system: NCI-H460; assay: Induction of GRP78 protein expression in human NCI-H460 cells at 5 to 20 uM after 3 hrs by Western blot analysis; type: functional, cell-based
Summary of the method: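 H460 cells treated for 3 h; GRP78 protein detected by Western blot with actin as loading control.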

[4] = system: NCI-H460; assay: Induction of apoptosis in human NCI-H460 cells assessed as viable cells at 10 uM after 6 hrs by annexinV-propidium iodide staining based flow cytometric analysis relative to control; type: functional; conditions: NCI-H460, 6 h, read-out: Activity; summary of the method: as §1
[5] = system: NCI-H460; assay: Induction of CHOP protein expression in human NCI-H460 cells at 20 uM after 6 to 24 hrs by Western blot analysis; type: functional, cell-based
Summary of the method: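 H460 cells treated for 6–24 h, or across a range of concentrations. CHOP protein measured by Western blot, densitometry expressed as percent of control; Student's t test.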

[6] = system: NCI-H460; assay: Induction of ATF-4 protein level in human NCI-H460 cells at 20 uM after 6 hrs by Western blot analysis
[7] = system: NCI-H460; assay: Cytotoxicity against human NCI-H460 cells transfected with lentivirus carrying CHOP siRNA assessed as reduction of cell viability at 10 uM after 24 hrs by CellTiter-Glo analysis; type: functional, cell-based
Summary of the method: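 H460 cells infected with lentivirus carrying CHOP siRNA or nonspecific siRNA; 48 h later treated with 10 μM for 24 h. Survival measured with CellTiter-Glo as percent of nontransfected DMSO-treated cells.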

[8] = system: NCI-H460; assay: Induction of apoptosis in human NCI-H460 cells assessed as early apoptotic cells at 5 uM after 6 hrs by annexinV-propidium iodide staining based flow cytometric analysis relative to control; type: functional; summary of the method: as §1
[9] = target: Transcription factor Jun (Homo sapiens) (UniProt P05412); assay: Induction of c-Jun phosphorylation in human NCI-H460 cells at 20 uM after 3 hrs by Western blot analysis; type: cell-based
Summary of the method: (§2)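 H460 cells cultured in RPMI 1640 with 5% heat-inactivated FBS at 37 C, 10% CO2; exposed to 20 μM for a time course. Lysed at 0 C in Tris-HCl pH 7.4 buffer with NP40, SDS, and protease/phosphatase inhibitors. Phospho-c-Jun detected by Western blot with chemiluminescence, actin as loading control; band density quantified.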

[10] = system: NCI-H460; assay: Induction of apoptosis in human NCI-H460 cells assessed as late apoptotic cells at 5 uM after 6 hrs by annexinV-propidium iodide staining based flow cytometric analysis relative to control; type: functional; summary of the method: as §1
[11] = system: NCI-H460; assay: Induction of apoptosis in human NCI-H460 cells assessed as early apoptotic cells at 10 uM after 6 hrs by annexinV-propidium iodide staining based flow cytometric analysis relative to control; type: functional; summary of the method: as §1
[12] = system: NCI-H460; assay: Induction of CHOP expression in human NCI-H460 cells at 15 to 20 uM after 24 hrs by Western blot analysis; type: functional, cell-based
Summary of the method: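 H460 cells treated for 24 h at the indicated concentrations; whole-cell lysates probed for CHOP by Western blot, with actin as loading control.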

[13] = system: NCI-H460; assay: Increase in p53 expression in human NCI-H460 cells at 20 uM by Western blot analysis; type: functional, cell-based; conditions: TDE = time-dependent effect
Summary of the method: (§3)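 H460 cells exposed to 20 μM for varying times, or to a range of concentrations for 12 h. Lysates made in Tris-HCl pH 7.4/NaCl/NP40/SDS buffer with protease and phosphatase inhibitors, then probed for p53 by Western blot with chemiluminescent detection; bands quantified by densitometry.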

[14] = system: NCI-H460; assay: Decrease in CHOP protein expression in human NCI-H460 cells transfected with lentivirus carrying CHOP siRNA at 10 uM after 6 hrs by Western blot analysis
[15] = system: NCI-H460; assay: Induction of CHOP mRNA expression in human NCI-H460 cells after 6 hrs by real time quantitative PCR analysis; type: functional, cell-based
Summary of the method: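 H460 cells exposed to a concentration range for 6 or 12 h. CHOP mRNA measured by RT-PCR/qPCR and normalized to β-actin.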

[16] = system: NCI-H460; assay: Increase in p53 expression in human NCI-H460 cells after 1 to 12 hrs by Western blot analysis; type: functional, cell-based; summary of the method: as §3
[17] = system: NCI-H460; assay: Induction of ATF-4 mRNA expression in human NCI-H460 cells after 3 hrs by real time quantitative PCR analysis
[18] = system: NCI-H460; assay: Induction of apoptosis in human NCI-H460 cells assessed as non-viable necrotic cells at 10 uM after 6 hrs by annexinV-propidium iodide staining based flow cytometric analysis relative to control; type: functional; summary of the method: as §1
[19] = system: NCI-H460; assay: Antitumor activity against human NCI-H460 cells xenografted in nude Balb/cA mouse assessed as decrease in tumor volume at 50 mg/kg, ip qd for 20 days measured on day 22 relative to control; type: functional; parameters: scale not given: the % may be the effect or the level left; conditions: route intraperitoneal
Summary of the method: (§4)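 BALB/cA nu/nu female athymic mice bearing sc right-flank xenografts (3 × 10^6 H460 cells in PBS); once-daily ip dosing began on day 10, when tumors reached 100–300 mm3. Water-soluble liposome preparation in PBS at 10 or 50 mg/kg; controls received liposome vehicle in PBS. Volume = lw²/2; T/C read on day 22. Seven mice per group, mean ± SD; Student's t test.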

[20] = system: NCI-H460; assay: Cytotoxicity against human NCI-H460 cells assessed as reduction of cell survival after 24 hrs by CellTiter-Glo analysis; type: functional, cell-based
Summary of the method: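 H460 cells (5 × 10^3/well) seeded overnight, then given fresh medium containing compound from DMSO stock (final 5, 10, 20 μM; 2.5–30 μM in the figure) for 24 h. Viability measured with CellTiter-Glo and expressed as percent of vehicle-treated cells; Student's t test.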

[21] = system: NCI-H460; assay: Antitumor activity against human NCI-H460 cells xenografted in nude Balb/cA mouse assessed as decrease in tumor volume at 10 mg/kg, ip qd for 20 days measured on day 22 relative to control; type: functional; parameters: scale not given: the % may be the effect or the level left; conditions: route intraperitoneal; summary of the method: as §4
[22] = target: Transcription factor Jun (Homo sapiens) (UniProt P05412); assay: Induction of c-Jun phosphorylation in human NCI-H460 cells at 20 uM after 12 hrs by Western blot analysis; type: cell-based; summary of the method: as §2
[23] = system: NCI-H460; assay: Induction of apoptosis in human NCI-H460 cells assessed as early apoptotic cells at 20 uM after 6 hrs by annexinV-propidium iodide staining based flow cytometric analysis relative to control; type: functional; summary of the method: as §1

Chain of Transcription factor Jun (Homo sapiens) (P05412 whole entry): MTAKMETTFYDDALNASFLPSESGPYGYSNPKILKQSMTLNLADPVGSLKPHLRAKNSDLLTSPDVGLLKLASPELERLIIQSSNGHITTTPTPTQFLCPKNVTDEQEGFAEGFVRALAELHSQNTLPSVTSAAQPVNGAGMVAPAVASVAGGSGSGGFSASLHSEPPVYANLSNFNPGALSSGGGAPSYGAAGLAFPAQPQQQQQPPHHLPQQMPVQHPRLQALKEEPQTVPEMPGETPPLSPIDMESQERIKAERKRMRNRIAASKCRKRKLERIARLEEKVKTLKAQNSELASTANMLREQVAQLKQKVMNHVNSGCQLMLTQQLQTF

With `COc1cccc(/C=C/C(=O)/C=C/c2cccc(OC)c2OC)c1OC` the Activity [1] was 3.3%, the Activity [2] was “tde” and the Activity [3] was “Active”. The viability at 10 µM [4] was 72.5%, the Activity [5] was “Active” and the Activity [6] was “Active”. The Activity [7] was “inactive”, the Activity [8] was 7.44% and the Activity [9] was “Active”. The Activity [10] was 2.62%, the Activity [11] was 22.74% and the Activity [12] was “Active”. The Activity [13] was “tde”, the Activity [14] was “inactive” and the Activity [15] was “Dose-dependent effect”. The Activity [16] was “Dose-dependent effect”, the Activity [17] was “Dose-dependent effect” and the Activity [18] was 1.49%. The Activity [19] was 46.5%, the Activity [20] was “Dose-dependent effect” and the Activity [21] was 75.8%. For the same compound, the Activity [22] was “Active” and the Activity [23] was 29.68%.
